TDP2 absorb: human TDP2 enzyme inhibitors, primary screen, biochemical, epi absorbance, recombinant enzyme | T5PNP hydrolysis, p-nitrophenol absorbance 415 nm | AID 720702, 2013 | hit rate 0.34% among 370,000 | Tyrosyl-DNA phosphodiesterase 2 (Homo sapiens), O95551 | inhibition, % at 12.8 µM;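 active means inhibition above the mean of all tested compounds plus 3 SD, set per campaign, cut at about 25% in these data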
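Material: recombinant human TDP2; quantity: TDP2 enzyme at 120 nM final; medium: Tris-HCl pH 7.5 with MgCl2; compound: single concentration, 12.8 µM nominal, with 1% DMSO; incubation: 2 h enzyme incubation at 37 °C; signal: epi absorbance; measure: percent inhibition; benchmarks: high control without enzyme, low control DMSO plus TDP2; repeats: singlicate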
CTSL1 counter: Fasciola hepatica cathepsin L1 inhibitors, primary screen, counter-screen for PFM18AAP inhibitor project, biochemical, QFRET, fluorogenic peptide substrate | recombinant F. hepatica cathepsin L1, Z-Leu-Arg-MCA fluorescence | inhibition, % at 5.96 µM | hit rate 0.49% among 300,000 | AID 1906, 2009;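 active means inhibition above the mean of all tested compounds plus 3 SD, set per screening campaign, cut at about 17% in these data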
GSTO1 counter: inhibitors of recombinant GSTO1, primary screen, counter-screen for RBBP9 inhibitor project, biochemical, fluorescence polarization | Glutathione S-transferase omega-1 (Homo sapiens), P78417 | activity-based probe fluorescence polarization | inhibition, % at 5.96 µM | hit rate 1.1% among 300,000;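 active means inhibition above the campaign mean inhibition plus 3 SD, cut at about 35% in these data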
Target sequence (P78417 whole entry, looked up): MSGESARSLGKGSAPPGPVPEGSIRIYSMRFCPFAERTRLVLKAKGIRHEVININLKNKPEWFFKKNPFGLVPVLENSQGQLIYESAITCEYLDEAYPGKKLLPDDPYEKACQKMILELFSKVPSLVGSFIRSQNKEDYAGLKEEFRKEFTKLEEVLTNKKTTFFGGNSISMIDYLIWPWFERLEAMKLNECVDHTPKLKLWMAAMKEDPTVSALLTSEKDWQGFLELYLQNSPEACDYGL
PAD4 FP inh: human PAD4 inhibitors, primary screen, biochemical, fluorescence polarization, 1536-well format; inhibition, % at 6.36 µM; Protein-arginine deiminase type-4 (Homo sapiens), Q9UM07; recombinant PAD4, RCA probe fluorescence polarization; hit rate 0.41% among 330,000;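 active means percent inhibition above a cutoff equal to the mean of all tested compounds plus 3 SD, cut at about 15% in these data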
PRMT1 inh: PRMT1 methyltransferase inhibitors, primary screen, biochemical, fluorescence polarization. Protein arginine N-methyltransferase 1 (Homo sapiens), Q99873. recombinant PRMT1, activity-based probe fluorescence polarization. inhibition, % at 2.79 µM. hit rate 1.3% among 370,000. AID 652257, 2013;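 active means inhibition above about 21% made by adding two undisclosed values, limit read from the data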
Target sequence (Q99873 whole entry, looked up): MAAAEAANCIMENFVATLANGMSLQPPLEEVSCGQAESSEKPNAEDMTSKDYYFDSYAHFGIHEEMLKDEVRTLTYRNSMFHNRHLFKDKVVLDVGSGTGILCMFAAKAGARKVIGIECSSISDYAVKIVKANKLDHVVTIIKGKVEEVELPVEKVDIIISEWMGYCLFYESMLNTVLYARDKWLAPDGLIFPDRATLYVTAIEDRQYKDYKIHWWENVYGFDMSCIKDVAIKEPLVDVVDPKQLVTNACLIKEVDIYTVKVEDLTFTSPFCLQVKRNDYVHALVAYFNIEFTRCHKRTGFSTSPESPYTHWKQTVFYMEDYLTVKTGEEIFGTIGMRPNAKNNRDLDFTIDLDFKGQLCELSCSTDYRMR
GSTO1 confirm: GSTO1 inhibitor hit confirmation, counter-screen for RBBP9 inhibitor project, biochemical, fluorescence polarization, triplicate | shares compounds with GSTO1 counter | recombinant GSTO1, probe fluorescence polarization | inhibition, % at 5.96 µM | hit rate 54% among 2,400 | AID 2176, 2009;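 active means inhibition above the primary screen's cutoff, its mean inhibition plus 3 SD, cut at about 35% in these data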;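 further: loss of polarization as inhibitors block binding of rhodamine sulfonate ester activity probe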
GSTO1 ABPP inh: inhibitors of purified human GSTO1, late-stage follow-up, biochemical, gel ABPP, SE-Rh probe, percent inhibition. hit rate 30% among 130. shares compounds with GSTO1 counter. inhibition, % at 1 µM. recombinant GSTO1, gel ABPP SE-Rh probe fluorescence. AID 463110, 2010;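 active means inhibition of the enzyme GSTO1 above about 75%, limit read from the data; inactive means inhibition below that limit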
PAD4 confirm: human PAD4 inhibitors, confirmation, biochemical, fluorescence polarization | AID 488796, 2010 | inhibition, % at 6.36 µM | recombinant PAD4, RCA probe fluorescence polarization | hit rate 28% among 1,200 | shares compounds with PAD4 FP inh;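 active means mean inhibition across replicates above the hit cutoff set by the earlier primary screen, cut at about 15% in these data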;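 further: inhibitors block active-site labeling by the probe so polarization falls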
Numbers stand for hits; - = inactive; . = no result shown; + = active, no number. An excerpt weighted towards active compounds, which were near 2.5% of everything screened.

SMILES	TDP2 absorb	CTSL1 counter	GSTO1 counter	PAD4 FP inh	PRMT1 inh	GSTO1 confirm	PAD4 confirm	others
O=C(CNc1nnnn1-c1ccccc1)N1CCCC1	-	.	.	.	-	.	.
O=C(CCl)N(c1ccc(Cl)cc1)c1c[nH]c2ccccc12	-	-	71.6	16.6	-	82.2	33.8	GSTO1 ABPP inh=-
CCOc1ccc(S(=O)(=O)Nc2cc(Sc3ncn[nH]3)c3oc(=O)sc3c2)cc1	.	-	47.2	18.5	.	-	-
CC(=O)Nc1sc2c(c1-c1nc3ccccc3s1)CCN(C(C)C)C2	.	-	-	-	.	.	.
COc1ccc(OC)c(NC(=O)Nc2ccc(O)c3ccccc23)c1	-	-	61.4	23.2	-	-	-
COc1ccc(NC(=O)Nc2cc(C)nn2-c2ccccc2)cc1	-	.	.	.	-	.	.
COC(=O)[C@]12C[C@H](CC(=O)NCc3ccc(C)o3)C(=O)N(CCc3ccc(OC)c(OC)c3)C1=C[C@H](C1CCCC1)O[C@@H]2C	-	.	.	.	-	.	.
Cc1[nH][nH]c(=O)c1C(c1c(C)[nH][nH]c1=O)c1cn(Cc2ccc(F)cc2)c2ccccc12	.	-	56.3	24.1	.	-	-
O=S(=O)(O)Sc1ccccc1	-	.	.	.	-	.	.
C=CCN1[C@@H](C)COc2cc(N3CCCC3)ccc2S1(=O)=O	-	.	.	.	-	.	.
CC(=O)[C@]1(O)Cc2c(O)c3c(c(O)c2[C@@H](O[C@H]2C[C@H](N)[C@H](O)[C@H](C)O2)C1)C(=O)c1ccccc1C3=O	.	-	67.0	84.2	.	59.1	89.4
Cc1ccc(Sc2ncccc2[N+](=O)[O-])cc1	-	-	-	-	-	.	.
CSc1ccc(-c2csc(N3CCC(C(N)=O)CC3)n2)cc1	-	.	.	.	-	.	.
O=C(CSc1nc2[nH]ncc2c(=O)n1-c1ccccc1Br)NCc1ccccc1Cl	-	-	-	-	-	.	.
COc1cccc2c1C(=O)c1c(O)c3c(c(O)c1C2=O)C[C@@](O)(C(=O)CO)C[C@@H]3O[C@H]1C[C@H](N)[C@@H](O)[C@H](C)O1	.	-	44.3	56.2	.	-	64.4
O=[N+]([O-])c1cc(Cc2ccccc2)cc(C=Nc2ccc(N3CCOCC3)cc2)c1O	.	-	68.7	24.4	.	-	-
COc1cccc(N2CCN(CC(=O)NCc3c(F)cccc3F)CC2)c1	-	.	.	.	-	.	.
CCOc1ccc(C2OC34CCCCC3C(C#N)(C#N)C2(C#N)C(=N)O4)cc1OC (stereo unspecified)	.	-	39.3	34.5	.	-	18.1
CNc1ccc2c3c(cccc13)C(=O)N(C)C2=O	-	-	40.1	94.7	+	-	86.3
O=C(Nc1ccccc1)Nc1ccc(O)c2ccccc12	.	-	47.0	23.8	.	37.9	-
Oc1ccc(N=Cc2ccc(-c3cccs3)s2)cc1	-	39.5	81.7	17.7	37.8	-	-
COC(=O)c1cc(-c2cccc(OC(F)(F)F)c2)c(=O)n2c1CCC2	-	.	.	.	-	.	.
Cc1ccc(NC(=O)C2CCN(S(=O)(=O)c3ccc(F)cc3)CC2)cc1	-	-	-	-	-	.	.
CN1CCc2cc3c(c4c2[C@H]1[C@H](O)c1ccccc1-4)OCO3	-	-	68.7	37.0	49.2	-	34.5
CCN(CC)CCCN1C(=O)C2=C(C1=O)C1N(C)c3ccccc3[C@@]13C[C@@H](CO)N(C(=O)CCC(=O)OC)C3=N2 (stereo partly specified)	-	.	.	.	-	.	.
SMILES	TDP2 absorb	CTSL1 counter	GSTO1 counter	PAD4 FP inh	PRMT1 inh	GSTO1 confirm	PAD4 confirm	others
CC(C)(C)c1cc(C(=O)N/N=C/c2ccc(-c3ccccc3[N+](=O)[O-])o2)n[nH]1	-	-	52.0	47.5	-	-	-
C/C(=N/Nc1ccnc2cc(Cl)ccc12)c1ccc(N)cc1	-	-	-	-	-	.	.
CCc1ccc(OCC(=O)N/N=C2\CC(=O)c3ccccc32)cc1	.	-	61.2	24.6	.	-	-
O=C(C(=O)N1CCN(S(=O)(=O)c2cccc3ccccc23)CC1)c1cccc(C(F)(F)F)c1	-	.	.	.	-	.	.
CC(=O)OC(C(=O)Nc1nccs1)c1ccccc1 (stereo unspecified)	-	-	-	-	-	.	.
Cc1ccc(O)c(N=Cc2cc(Cc3ccccc3)cc([N+](=O)[O-])c2O)c1	-	.	.	.	-	.	.
O=C(CC1Nc2cccc3cccc(c23)NC1=O)Nc1ccccc1 (stereo unspecified)	-	-	37.6	25.2	-	-	-
COC(=O)[C@]12C[C@H](CC(=O)N3CCSCC3)C(=O)N(CCC3=CCCCC3)C1=C[C@H](C1CCCC1)O[C@@H]2C	-	.	.	.	-	.	.
Cn1c(N)c(C#N)c2c(c1=S)CSC(C)(C)C2	-	-	-	-	-	.	.
CCCCOc1ccc(C2OC34CCCCC3C(C#N)(C#N)C2(C#N)C(=N)O4)cc1 (stereo unspecified)	.	-	-	-	.	.	.
COC(C[C@@H]1O[C@@H]1[C@@H](O)[C@H](C)OCc1ccccc1)OC	-	.	.	.	-	.	.
O=C(N/N=C/c1ccc([N+](=O)[O-])o1)c1ccc(NS(=O)(=O)c2cccs2)cc1	-	-	55	-	-	-	.
CC1=CC(C)(C)N2C(=O)C(=Nc3ccc(O)cc3)c3cccc1c32	-	43.9	96.8	25.6	-	-	-
CCN1Cc2nnn(Cc3ccccc3)c2-c2cc(F)ccc2S1(=O)=O	-	.	.	.	-	.	.
CC(=O)NC1=C(Nc2ccc(N(C)C)cc2)C(=O)c2ccccc2C1=O	-	-	46.3	17.5	-	-	-
Cc1cccc2c1N(C(=O)c1ccco1)C(C)(C)c1ssc(=S)c1-2	-	-	-	15	-	.	-
Oc1c(Br)cc(Br)cc1C=Nc1cccc2ncccc12	-	-	73.4	37.4	-	-	-
O=C(Nc1cccc(C(=O)O)c1)/C(=C\c1ccco1)NC(=O)c1ccccc1	-	-	-	-	-	.	.
Cc1ccc(S(=O)(=O)Nc2cc(Cl)c(O)c3ncccc23)cc1	-	-	61.3	36.3	-	-	-
C(=N\Nc1nc(-c2ccccc2)cs1)/c1ccncc1	-	-	-	-	-	.	.
CCCn1nc([N+](=O)[O-])c(C(C#N)c2nc3ccccc3s2)c(Cl)c1=O (stereo unspecified)	-	-	66.0	19.1	28.1	44.4	22.7
CCN(CC)S(=O)(=O)c1ccc(C)c(NS(=O)(=O)c2cc(/C=C/C(=O)O)cc(OC)c2OC)c1	-	-	39.0	52.6	-	-	-
